# Measured values taken from PMC3517154 (ChemMedChem, 2011).
# Tests used:
# PPARγ = biological target: T1, PPARγ (Homo sapiens, UniProt P37231); experiment: Cell-based PPARγ transactivation assay; conditions: for Maximal efficacy: compared to the reference full agonist (2, MRL20); for EC50: read-out: Cell-based EC50, Cos-1 cells, 3xPPRE luciferase reporter, full-length PPARγ, 24 h, dose-response
# T1 sequence (P37231 1-505): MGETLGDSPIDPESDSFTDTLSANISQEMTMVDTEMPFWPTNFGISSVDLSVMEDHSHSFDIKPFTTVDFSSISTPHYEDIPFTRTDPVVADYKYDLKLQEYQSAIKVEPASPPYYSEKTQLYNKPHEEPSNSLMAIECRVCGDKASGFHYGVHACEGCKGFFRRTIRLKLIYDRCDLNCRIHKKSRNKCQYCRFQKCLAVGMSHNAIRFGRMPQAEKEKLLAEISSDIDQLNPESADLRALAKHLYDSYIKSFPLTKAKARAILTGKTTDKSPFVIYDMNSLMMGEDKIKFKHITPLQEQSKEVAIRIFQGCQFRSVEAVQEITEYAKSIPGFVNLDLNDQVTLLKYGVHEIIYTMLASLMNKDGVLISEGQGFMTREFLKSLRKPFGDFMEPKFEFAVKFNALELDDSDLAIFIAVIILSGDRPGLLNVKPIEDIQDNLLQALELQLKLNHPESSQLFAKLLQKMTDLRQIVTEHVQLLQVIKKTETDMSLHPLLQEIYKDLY
# Outline: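 Cos-1 cells, trypsinized, bulk reverse-transfected 24 h (FuGene6, lipid:DNA 3:1; DMEM + 10% FBS) with 1.5 μg 3xPPRE luciferase reporter plus 1.5 μg full-length PPARγ (pSport6). Replated at 10,000 cells/well, 4 h at 37°C, 5% CO2. Ten-point serial dilution, 5 μM – 200 pM, in triplicate, then 24 h. One-step luciferase reagent, luminescence read. Activity taken as fold over DMSO. Partial and full agonist controls, DMSO negative. EC50 from curve fit.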
# PPARγ LBD = biological target: T2, PPARγ LBD (Homo sapiens, UniProt P37231); experiment: Fluorescence polarization; type: binding; conditions: read-out: FP Assay IC50; recombinant PPARγ LBD, 5 nM Fluoromone Green ligand, 25°C, 2 hours
# T2 sequence (P37231 238-503 limits assumed): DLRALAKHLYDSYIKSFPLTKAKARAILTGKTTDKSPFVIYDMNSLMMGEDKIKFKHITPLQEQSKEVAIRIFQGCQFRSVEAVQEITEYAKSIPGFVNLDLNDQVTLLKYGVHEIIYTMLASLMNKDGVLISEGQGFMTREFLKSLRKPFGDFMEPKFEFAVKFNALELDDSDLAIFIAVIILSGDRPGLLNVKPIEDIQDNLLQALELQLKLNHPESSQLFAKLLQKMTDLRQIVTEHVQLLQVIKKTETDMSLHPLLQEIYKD
# Outline: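 Competitive FP binding run per kit instructions. 20 ng recombinant PPARγ LBD plus 5 nM Fluoromone Green probe, mixed with an equal volume of screening buffer holding DMSO or test compound. Incubated 2 h at 25°C. Polarization read at 485 nm excitation and 535 nm emission. Rosiglitazone used as positive competitor. IC50 from dose-response curve fit.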
SMILES,Maximal efficacy (PPARγ),EC50 (PPARγ),IC50 (PPARγ LBD)
COc1ccc(-c2nn(-c3ccccc3)cc2/C=C2/SC(=S)N(CCC(=O)O)C2=O)c(C)c1 [Compound 3],44.41%,283 nM,152 nM
CCn1cnc2c1c(=O)n(Cc1cccc([N+](=O)[O-])c1)c(=O)n2Cc1ccccc1 [Compound 4],64.11%,181 nM,173 nM
CC(=O)N1N=C(c2ccccc2)CC1c1cn(Cc2ccccc2)c2ccccc12 (stereo not drawn) [Compound 5],44.71%,1200 nM,2000 nM
CCOc1ccc2nc(N3C(=O)C(O)=C(C(=O)c4ccco4)C3c3ccco3)sc2c1 (stereo not drawn) [Compound 6],37.04%,1200 nM,3000 nM
COc1ccc2nc(N3C(=O)C(O)=C(C(=O)c4ccco4)C3c3ccc(C)o3)sc2c1 (stereo not drawn) [Compound 7],41.14%,5000 nM,5000 nM
Cc1ccc2nc(N3C(=O)C(O)=C(C(=O)c4ccc(C)o4)C3c3ccco3)sc2c1 (stereo not drawn) [Compound 8],45.76%,18000 nM,22000 nM
